Common to all, as to type: functional
Holding throughout (conditions): route intraperitoneal

Test [1] deals with Staphylococcus aureus. Put plainly: Antibacterial activity against Staphylococcus aureus SD in rat graft model assessed as biofilm reduction at 30 mg/kg, ip administered as single dose, 2 days after graft implantation. In short, it runs like this:
(§1)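 Wistar rats (n = 5) with 1-cm2 collagen-sealed Dacron grafts implanted subcutaneously. 2 × 10^7 exponentially growing bacteria inoculated onto the graft. RIP given intraperitoneally daily for 1, 4 or 7 days, starting immediately after implantation or 2 days later. Grafts explanted on day 10. Bacterial load expressed as CFU/ml; detection limit 10 CFU/ml. Untreated challenged controls.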

Test [2] has as its system Staphylococcus aureus. Put plainly: Antibacterial activity against Staphylococcus aureus SD in rat graft model assessed as biofilm reduction at 20 mg/kg, ip administered as single dose immediately after graft implantation. In short, it runs like this:
as §1

Test [3] relates to Staphylococcus aureus. Description: Antibacterial activity against methicillin-resistant Staphylococcus aureus ATCC 43300 in rat graft model assessed as biofilm reduction at 10 mg/kg, ip administered as seven dose, 3 days after graft implantation. In short, it runs like this:
(§2)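 Wistar rats (n = 15) with subcutaneous 1-cm2 collagen-sealed Dacron grafts challenged with MRSA. Treatment began 3 days after implantation, once the biofilm was established. RIP 10 mg/kg and/or teicoplanin 3 mg/kg given ip daily for 7 days. Grafts explanted on day 10 and counted as CFU/ml. Untreated controls explanted on days 3 and 10.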

Test [4] concerns Staphylococcus aureus. Description: Antibacterial activity against Staphylococcus aureus SD in rat graft model assessed as biofilm reduction at 10 mg/kg, ip administered as four doses, 2 days after graft implantation. In short, it runs like this: as §1
Test [5] has as its system Staphylococcus aureus. Put plainly: Antibacterial activity against Staphylococcus aureus SD in rat graft model assessed as biofilm reduction at 10 mg/kg, ip administered as single dose immediately after graft implantation. The essentials: as §1
Test [6] concerns Staphylococcus aureus. Put plainly: Antibacterial activity against Staphylococcus aureus SD in rat graft model assessed as biofilm reduction at 30 mg/kg, ip administered as four doses, 2 days after graft implantation. In short, it runs like this:
as §1

Test [7] has as its system Staphylococcus aureus. Description: Antibacterial activity against Staphylococcus aureus SD in rat graft model assessed as biofilm reduction at 30 mg/kg, ip administered as single dose immediately after graft implantation. In short, it runs like this: as §1
In test [8] the test system is Staphylococcus aureus. Description: Antibacterial activity against Staphylococcus aureus SD in rat graft model assessed as biofilm reduction at 20 mg/kg, ip administered as seven doses, 2 days after graft implantation. In short, it runs like this: as §1
Test [9] deals with Staphylococcus aureus. Description: Antibacterial activity against methicillin-resistant Staphylococcus aureus ATCC 43300 in rat graft model assessed as biofilm reduction at 3 mg/kg, ip administered as seven dose, 3 days after graft implantation. In short, it runs like this:
as §2

Test [10] deals with Staphylococcus aureus. Description: Antibacterial activity against Staphylococcus aureus SD in rat graft model assessed as biofilm reduction at 20 mg/kg, ip administered as four doses, 2 days after graft implantation. In short, it runs like this: as §1
In test [11] the test system is Staphylococcus aureus. Put plainly: Antibacterial activity against Staphylococcus aureus SD in rat graft model assessed as biofilm reduction at 30 mg/kg, ip administered as seven doses, 2 days after graft implantation. The essentials: as §1
For test [12], the system named is Staphylococcus aureus. Put plainly: Antibacterial activity against Staphylococcus aureus SD in rat graft model assessed as biofilm reduction at 10 mg/kg, ip administered as seven doses, 2 days after graft implantation. The essentials: as §1
Test [13] concerns Staphylococcus aureus. Put plainly: Antibacterial activity against Staphylococcus aureus SD in rat graft model assessed as biofilm reduction at 10 mg/kg, ip administered as single dose, 2 days after graft implantation. In short, it runs like this:
as §1

Test [14] deals with Staphylococcus aureus. Description: Antibacterial activity against Staphylococcus aureus SD in rat graft model assessed as biofilm reduction at 20 mg/kg, ip administered as single dose, 2 days after graft implantation. The essentials:
as §1

In the case of H-YSPWTNF-NH2, the CFU/ml in the test with Staphylococcus aureus [1] is given as 760000; in the test on Staphylococcus aureus [2] it was 9400; in the test with Staphylococcus aureus [3], 78000; with Staphylococcus aureus [4] it was 53000; with Staphylococcus aureus [5] it was 50000; in the test on Staphylococcus aureus [6], 850. Further, the CFU/ml is 2300 in the test with Staphylococcus aureus [7]; 410 in the test on Staphylococcus aureus [8]; 36000 in the test on Staphylococcus aureus [9]; 6300 in the test with Staphylococcus aureus [10]; 290 in the test on Staphylococcus aureus [11]; 6700 in the test on Staphylococcus aureus [12]. The CFU/ml in the test with Staphylococcus aureus [13] came to 8400000; with Staphylococcus aureus [14], 3000000.

The values above are taken from ChEMBL document CHEMBL1143826, “Treatment of Staphylococcus aureus biofilm infection by the quorum-sensing inhibitor RIP” (2007).
